Source: ChEMBL document CHEMBL5653631, “A Potent and Selective ULK1 Inhibitor Suppresses Autophagy and Sensitizes Cancer Cells to Nutrient Stress” (iScience, 2018)
One block for each molecule: values may come before it.

Tests used:
[1] = target: 5'-AMP-activated protein kinase catalytic subunit alpha-2 (Homo sapiens) (UniProt P54646); test: Inhibition of human recombinant AMPKa2 at 500 nM related to control ULK1
Outline: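 Panel of 327 recombinant human kinases, each assayed in vitro by radiometric activity assay in duplicate at a single inhibitor concentration per compound, chosen with reference to its ULK1 inhibition. Activity remaining was expressed as percent of vehicle control, and percent inhibition was calculated as 100 minus percent activity remaining.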

[2] = target: DNA-PK/Ku70/Ku85 (Homo sapiens) (UniProt P78527+P12956+P13010); test: Inhibition of human recombinant DNAPK at 500 nM related to control ULK1; type: protein-complex assay
[3] = target: Rhodopsin kinase GRK7 (Homo sapiens) (UniProt Q8WTQ7); test: Inhibition of human recombinant GPRK7 at 500 nM in presence of ATP by radiometric assay relative to control
[4] = target: Receptor-interacting serine/threonine-protein kinase 2 (Homo sapiens) (UniProt O43353); test: Inhibition of human recombinant RIPK2 at 500 nM in presence of ATP by radiometric assay relative to control
[5] = target: T1, Tyrosine-protein kinase Mer (Homo sapiens) (UniProt Q12866); test: Inhibition of human recombinant MER at 500 nM in presence of ATP by radiometric assay relative to control
T1 sequence (whole entry): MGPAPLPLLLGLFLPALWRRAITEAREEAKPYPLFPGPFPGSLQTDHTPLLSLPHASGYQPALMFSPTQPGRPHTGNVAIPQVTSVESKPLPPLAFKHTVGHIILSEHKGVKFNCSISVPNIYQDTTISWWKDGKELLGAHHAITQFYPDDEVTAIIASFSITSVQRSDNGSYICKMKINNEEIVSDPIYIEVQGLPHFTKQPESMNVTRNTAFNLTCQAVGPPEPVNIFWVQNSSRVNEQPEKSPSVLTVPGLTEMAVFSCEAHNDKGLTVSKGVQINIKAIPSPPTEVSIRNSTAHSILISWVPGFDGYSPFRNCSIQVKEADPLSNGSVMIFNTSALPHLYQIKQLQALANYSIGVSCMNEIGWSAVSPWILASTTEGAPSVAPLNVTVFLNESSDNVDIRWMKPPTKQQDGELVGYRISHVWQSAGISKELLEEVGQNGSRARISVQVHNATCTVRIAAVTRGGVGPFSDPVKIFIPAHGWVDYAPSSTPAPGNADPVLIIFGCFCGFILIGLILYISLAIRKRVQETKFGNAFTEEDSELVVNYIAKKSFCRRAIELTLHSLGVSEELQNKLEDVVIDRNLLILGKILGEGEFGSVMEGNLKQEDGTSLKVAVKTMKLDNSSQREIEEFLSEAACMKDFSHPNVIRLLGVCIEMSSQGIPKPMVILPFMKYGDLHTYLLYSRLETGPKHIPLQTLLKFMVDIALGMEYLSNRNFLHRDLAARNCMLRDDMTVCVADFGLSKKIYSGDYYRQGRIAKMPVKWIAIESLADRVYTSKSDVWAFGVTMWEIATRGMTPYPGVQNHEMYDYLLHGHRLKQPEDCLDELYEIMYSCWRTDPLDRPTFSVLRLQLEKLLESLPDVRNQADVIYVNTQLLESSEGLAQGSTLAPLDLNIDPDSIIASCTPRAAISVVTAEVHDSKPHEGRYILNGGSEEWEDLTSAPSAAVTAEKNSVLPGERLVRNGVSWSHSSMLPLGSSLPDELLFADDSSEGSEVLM

[6] = target: Death-associated protein kinase 1 (Homo sapiens) (UniProt P53355); test: Inhibition of human recombinant DAPK1 at 40 nM related to control ULK1
[7] = target: T2, Inhibitor of nuclear factor kappa-B kinase subunit alpha (Homo sapiens) (UniProt O15111); test: Inhibition of human recombinant IKKa at 40 nM related to control ULK1
T2 sequence (whole entry): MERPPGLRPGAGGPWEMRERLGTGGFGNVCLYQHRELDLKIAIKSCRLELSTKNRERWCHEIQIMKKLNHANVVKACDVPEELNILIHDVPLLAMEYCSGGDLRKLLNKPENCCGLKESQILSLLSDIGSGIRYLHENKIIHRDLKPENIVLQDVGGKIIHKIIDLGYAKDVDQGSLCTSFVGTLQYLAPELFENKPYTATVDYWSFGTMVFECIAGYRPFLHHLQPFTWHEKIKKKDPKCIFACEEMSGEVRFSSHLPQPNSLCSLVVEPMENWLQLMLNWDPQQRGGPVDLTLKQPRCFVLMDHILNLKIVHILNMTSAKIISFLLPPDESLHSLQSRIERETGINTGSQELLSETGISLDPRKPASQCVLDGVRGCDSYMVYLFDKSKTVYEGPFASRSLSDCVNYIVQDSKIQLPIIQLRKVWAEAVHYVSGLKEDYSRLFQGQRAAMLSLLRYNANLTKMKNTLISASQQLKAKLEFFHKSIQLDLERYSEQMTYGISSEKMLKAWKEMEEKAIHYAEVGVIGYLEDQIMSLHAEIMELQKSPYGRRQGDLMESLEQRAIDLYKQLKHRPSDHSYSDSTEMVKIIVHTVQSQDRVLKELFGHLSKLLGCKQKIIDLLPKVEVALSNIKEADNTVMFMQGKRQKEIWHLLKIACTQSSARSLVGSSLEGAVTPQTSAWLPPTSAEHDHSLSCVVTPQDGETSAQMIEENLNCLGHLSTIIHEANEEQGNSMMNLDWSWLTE

[8] = target: Cyclin-dependent kinase 3 (Homo sapiens) (UniProt Q00526); test: Inhibition of human recombinant CDK3 at 15 nM in presence of ATP by radiometric assay relative to control
[9] = target: Mitogen-activated protein kinase kinase kinase 20 (Homo sapiens) (UniProt Q9NYL2); test: Inhibition of human recombinant ZAK at 15 nM in presence of ATP by radiometric assay relative to control
[10] = target: Serine/threonine-protein kinase PLK1 (Homo sapiens) (UniProt P53350); test: Inhibition of human recombinant PLK1 at 15 nM related to control ULK1
[11] = target: Serine/threonine-protein kinase 32C (Homo sapiens) (UniProt Q86UX6); test: Inhibition of human recombinant YANK3 at 15 nM related to control ULK1
[12] = target: Ribosomal protein S6 kinase alpha-2 (Homo sapiens) (UniProt Q15349); test: Inhibition of human recombinant RSK3 at 15 nM related to control ULK1
Chain of Ribosomal protein S6 kinase alpha-2 (Homo sapiens) (Q15349 whole entry): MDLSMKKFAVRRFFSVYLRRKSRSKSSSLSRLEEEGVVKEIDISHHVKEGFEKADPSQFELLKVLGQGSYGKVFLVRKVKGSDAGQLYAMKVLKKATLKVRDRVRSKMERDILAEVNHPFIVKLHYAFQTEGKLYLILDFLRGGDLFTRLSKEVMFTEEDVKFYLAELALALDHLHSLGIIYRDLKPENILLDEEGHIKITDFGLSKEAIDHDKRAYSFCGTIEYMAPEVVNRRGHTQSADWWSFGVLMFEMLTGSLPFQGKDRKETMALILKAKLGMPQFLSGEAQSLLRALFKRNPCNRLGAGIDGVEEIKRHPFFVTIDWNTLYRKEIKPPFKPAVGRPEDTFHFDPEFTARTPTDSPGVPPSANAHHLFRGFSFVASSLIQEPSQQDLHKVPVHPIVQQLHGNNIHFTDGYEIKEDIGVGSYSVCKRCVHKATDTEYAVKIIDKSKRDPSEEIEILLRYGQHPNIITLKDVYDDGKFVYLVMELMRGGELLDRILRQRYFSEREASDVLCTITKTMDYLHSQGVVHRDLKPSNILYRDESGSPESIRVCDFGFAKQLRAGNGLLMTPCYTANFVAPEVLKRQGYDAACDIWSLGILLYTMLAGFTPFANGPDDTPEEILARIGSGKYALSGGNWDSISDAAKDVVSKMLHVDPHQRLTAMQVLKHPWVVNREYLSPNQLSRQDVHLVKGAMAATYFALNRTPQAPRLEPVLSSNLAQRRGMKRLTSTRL

Chain of Cyclin-dependent kinase 3 (Homo sapiens) (Q00526 whole entry, looked up): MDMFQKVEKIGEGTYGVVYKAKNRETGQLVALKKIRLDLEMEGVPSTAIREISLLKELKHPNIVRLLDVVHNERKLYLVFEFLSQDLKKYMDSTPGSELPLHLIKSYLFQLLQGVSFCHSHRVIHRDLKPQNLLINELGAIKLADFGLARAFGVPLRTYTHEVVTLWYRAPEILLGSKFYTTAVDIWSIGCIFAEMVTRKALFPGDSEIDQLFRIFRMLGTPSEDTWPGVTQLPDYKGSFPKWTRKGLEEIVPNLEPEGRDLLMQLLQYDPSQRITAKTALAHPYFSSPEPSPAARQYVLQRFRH
Chain of Death-associated protein kinase 1 (Homo sapiens) (P53355 whole entry, looked up): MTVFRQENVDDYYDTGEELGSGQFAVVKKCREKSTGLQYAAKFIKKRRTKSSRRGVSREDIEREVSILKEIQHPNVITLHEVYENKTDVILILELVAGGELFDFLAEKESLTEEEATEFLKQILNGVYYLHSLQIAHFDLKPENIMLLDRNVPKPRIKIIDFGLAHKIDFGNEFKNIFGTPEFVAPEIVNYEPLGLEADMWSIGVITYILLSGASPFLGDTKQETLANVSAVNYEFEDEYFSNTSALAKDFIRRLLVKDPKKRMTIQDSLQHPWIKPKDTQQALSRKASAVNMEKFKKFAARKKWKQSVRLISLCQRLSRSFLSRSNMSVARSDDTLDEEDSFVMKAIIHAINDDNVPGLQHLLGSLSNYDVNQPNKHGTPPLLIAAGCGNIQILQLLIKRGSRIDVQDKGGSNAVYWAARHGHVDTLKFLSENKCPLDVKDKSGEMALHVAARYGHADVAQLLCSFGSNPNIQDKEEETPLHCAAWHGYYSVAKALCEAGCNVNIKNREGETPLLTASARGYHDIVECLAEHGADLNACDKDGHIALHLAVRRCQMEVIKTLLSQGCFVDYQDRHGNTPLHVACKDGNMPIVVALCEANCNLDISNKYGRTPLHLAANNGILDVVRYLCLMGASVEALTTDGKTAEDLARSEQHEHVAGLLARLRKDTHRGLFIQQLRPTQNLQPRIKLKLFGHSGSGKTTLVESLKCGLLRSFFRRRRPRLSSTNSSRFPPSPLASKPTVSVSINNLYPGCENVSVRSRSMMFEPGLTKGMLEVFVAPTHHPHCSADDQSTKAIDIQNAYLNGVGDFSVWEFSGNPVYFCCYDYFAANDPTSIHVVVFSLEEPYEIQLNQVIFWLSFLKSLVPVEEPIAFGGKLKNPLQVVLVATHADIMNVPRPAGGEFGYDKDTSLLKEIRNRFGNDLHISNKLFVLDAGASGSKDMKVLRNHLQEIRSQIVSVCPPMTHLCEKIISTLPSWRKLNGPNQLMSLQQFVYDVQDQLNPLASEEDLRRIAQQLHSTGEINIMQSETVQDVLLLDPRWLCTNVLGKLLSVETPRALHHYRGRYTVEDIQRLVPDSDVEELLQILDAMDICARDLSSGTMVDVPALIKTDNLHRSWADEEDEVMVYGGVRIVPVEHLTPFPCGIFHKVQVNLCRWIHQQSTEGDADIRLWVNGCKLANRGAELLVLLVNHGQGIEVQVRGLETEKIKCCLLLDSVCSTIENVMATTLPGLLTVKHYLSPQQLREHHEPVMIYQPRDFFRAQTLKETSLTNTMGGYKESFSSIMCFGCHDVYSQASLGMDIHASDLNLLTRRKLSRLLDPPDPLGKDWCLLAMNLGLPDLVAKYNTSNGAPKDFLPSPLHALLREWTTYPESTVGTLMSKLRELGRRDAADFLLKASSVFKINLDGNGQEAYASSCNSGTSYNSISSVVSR
Chain of Serine/threonine-protein kinase 32C (Homo sapiens) (Q86UX6 whole entry): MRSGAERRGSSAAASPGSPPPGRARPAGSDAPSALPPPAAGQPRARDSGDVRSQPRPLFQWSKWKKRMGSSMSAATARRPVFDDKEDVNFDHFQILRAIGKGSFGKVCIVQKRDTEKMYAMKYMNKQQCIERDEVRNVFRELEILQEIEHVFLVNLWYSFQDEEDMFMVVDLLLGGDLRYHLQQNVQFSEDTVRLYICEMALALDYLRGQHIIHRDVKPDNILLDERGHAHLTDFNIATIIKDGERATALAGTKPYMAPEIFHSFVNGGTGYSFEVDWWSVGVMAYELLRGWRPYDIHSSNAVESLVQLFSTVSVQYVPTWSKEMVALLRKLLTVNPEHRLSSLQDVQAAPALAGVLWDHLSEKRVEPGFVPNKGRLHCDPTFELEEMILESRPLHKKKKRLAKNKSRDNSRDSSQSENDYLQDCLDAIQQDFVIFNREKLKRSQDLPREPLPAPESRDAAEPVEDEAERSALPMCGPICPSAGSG
Chain of 5'-AMP-activated protein kinase catalytic subunit alpha-2 (Homo sapiens) (P54646 whole entry, looked up): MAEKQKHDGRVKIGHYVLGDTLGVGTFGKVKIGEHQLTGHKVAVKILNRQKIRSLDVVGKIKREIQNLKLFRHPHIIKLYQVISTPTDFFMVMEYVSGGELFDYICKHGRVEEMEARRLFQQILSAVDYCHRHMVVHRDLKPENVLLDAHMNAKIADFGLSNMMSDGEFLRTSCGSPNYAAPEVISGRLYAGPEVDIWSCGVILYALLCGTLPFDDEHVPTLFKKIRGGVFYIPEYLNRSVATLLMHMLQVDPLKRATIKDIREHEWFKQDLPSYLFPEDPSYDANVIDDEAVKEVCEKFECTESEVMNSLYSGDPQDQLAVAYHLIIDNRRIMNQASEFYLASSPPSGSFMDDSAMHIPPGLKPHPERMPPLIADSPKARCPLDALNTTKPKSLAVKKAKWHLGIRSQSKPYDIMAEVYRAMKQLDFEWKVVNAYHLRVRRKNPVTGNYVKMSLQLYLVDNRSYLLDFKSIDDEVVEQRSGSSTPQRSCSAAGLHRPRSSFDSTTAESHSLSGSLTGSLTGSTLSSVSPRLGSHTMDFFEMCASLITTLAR
Chain of Serine/threonine-protein kinase PLK1 (Homo sapiens) (P53350 whole entry): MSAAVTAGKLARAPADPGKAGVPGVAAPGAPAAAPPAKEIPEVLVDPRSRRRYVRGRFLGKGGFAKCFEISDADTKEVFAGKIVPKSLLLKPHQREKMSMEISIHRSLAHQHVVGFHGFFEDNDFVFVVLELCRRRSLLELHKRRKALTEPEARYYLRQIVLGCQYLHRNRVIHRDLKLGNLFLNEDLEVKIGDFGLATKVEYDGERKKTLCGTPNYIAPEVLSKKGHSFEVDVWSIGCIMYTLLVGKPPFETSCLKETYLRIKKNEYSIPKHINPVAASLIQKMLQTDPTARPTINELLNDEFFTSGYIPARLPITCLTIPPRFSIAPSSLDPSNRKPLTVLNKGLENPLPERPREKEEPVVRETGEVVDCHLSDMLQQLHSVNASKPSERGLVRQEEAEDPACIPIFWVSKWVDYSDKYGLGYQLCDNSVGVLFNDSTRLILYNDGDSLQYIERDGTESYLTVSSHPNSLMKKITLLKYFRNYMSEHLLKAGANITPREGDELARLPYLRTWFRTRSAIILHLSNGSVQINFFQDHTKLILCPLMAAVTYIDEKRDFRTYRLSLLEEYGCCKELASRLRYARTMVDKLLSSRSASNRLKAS
Chain of Mitogen-activated protein kinase kinase kinase 20 (Homo sapiens) (Q9NYL2 2-800 limits assumed): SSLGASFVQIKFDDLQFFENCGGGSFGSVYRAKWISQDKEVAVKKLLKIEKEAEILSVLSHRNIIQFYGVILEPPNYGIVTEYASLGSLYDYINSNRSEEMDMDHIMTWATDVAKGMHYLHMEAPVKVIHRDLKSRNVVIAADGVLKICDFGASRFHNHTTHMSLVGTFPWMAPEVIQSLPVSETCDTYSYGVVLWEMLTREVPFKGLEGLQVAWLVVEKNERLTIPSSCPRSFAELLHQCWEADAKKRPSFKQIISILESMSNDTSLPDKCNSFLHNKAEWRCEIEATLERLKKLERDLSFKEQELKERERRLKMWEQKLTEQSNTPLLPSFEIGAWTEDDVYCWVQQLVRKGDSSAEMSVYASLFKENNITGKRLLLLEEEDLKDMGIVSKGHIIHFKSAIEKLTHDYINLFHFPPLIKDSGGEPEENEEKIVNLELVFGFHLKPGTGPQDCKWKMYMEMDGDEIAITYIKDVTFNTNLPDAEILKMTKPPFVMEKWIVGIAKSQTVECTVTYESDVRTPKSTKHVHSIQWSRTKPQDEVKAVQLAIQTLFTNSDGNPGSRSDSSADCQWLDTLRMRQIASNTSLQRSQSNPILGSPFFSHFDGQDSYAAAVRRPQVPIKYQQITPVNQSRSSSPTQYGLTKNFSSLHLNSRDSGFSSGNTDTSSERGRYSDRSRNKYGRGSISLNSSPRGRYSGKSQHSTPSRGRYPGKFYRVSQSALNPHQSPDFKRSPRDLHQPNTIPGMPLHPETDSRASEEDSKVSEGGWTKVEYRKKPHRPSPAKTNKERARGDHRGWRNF

fold change (FC) [1]: 0.77 | fold change (FC) [2]: 0.16 | inhibition [3]: 10% | inhibition [4]: 0% | inhibition [5]: 9%
SMILES: CNC(=O)c1ccccc1Oc1nc(Nc2cc(OC)c(OC)c(OC)c2)ncc1Br

fold change (FC) [7]: 0
SMILES: O=C(N[C@@H](C1CC1)C(F)(F)F)c1cc(-c2cnn3cc(-c4ccc(F)cc4)cnc23)cs1
fold change (FC) [6]: 0

inhibition [8]: 5% | inhibition [9]: 26% | fold change (FC) [10]: 0.01 | fold change (FC) [11]: 0.03 | fold change (FC) [12]: 0.03
SMILES: CC(C)[C@H](NC(=O)c1cc(-c2cnn3cc(-c4ccc(OCCN5CCCCC5)cc4)cnc23)cs1)C(F)(F)F
